Screening results: PubChem BioAssay, Johns Hopkins Ion Channel Center
Hits are enriched below; roughly 3.7% of the tested compounds scored in any of these assays.
hERG protect: hERG rescue from dofetilide block, primary screen, cell-based, CHO-hERG, FluxOR thallium flux, dofetilide IC70 | Voltage-gated inwardly rectifying potassium channel KCNH2 (Homo sapiens), Q12809 | 0.51% of 310,000 active | dofetilide IC70 present | activation (rescue from dofetilide block), less the hit threshold, % at 10 µM;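 active means activation above the mean of controls blocked by dofetilide plus 5 SD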;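 further: thallium influx through hERG after potassium depolarization seen as dye fluorescence rise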
Target sequence (Q12809 whole entry, looked up): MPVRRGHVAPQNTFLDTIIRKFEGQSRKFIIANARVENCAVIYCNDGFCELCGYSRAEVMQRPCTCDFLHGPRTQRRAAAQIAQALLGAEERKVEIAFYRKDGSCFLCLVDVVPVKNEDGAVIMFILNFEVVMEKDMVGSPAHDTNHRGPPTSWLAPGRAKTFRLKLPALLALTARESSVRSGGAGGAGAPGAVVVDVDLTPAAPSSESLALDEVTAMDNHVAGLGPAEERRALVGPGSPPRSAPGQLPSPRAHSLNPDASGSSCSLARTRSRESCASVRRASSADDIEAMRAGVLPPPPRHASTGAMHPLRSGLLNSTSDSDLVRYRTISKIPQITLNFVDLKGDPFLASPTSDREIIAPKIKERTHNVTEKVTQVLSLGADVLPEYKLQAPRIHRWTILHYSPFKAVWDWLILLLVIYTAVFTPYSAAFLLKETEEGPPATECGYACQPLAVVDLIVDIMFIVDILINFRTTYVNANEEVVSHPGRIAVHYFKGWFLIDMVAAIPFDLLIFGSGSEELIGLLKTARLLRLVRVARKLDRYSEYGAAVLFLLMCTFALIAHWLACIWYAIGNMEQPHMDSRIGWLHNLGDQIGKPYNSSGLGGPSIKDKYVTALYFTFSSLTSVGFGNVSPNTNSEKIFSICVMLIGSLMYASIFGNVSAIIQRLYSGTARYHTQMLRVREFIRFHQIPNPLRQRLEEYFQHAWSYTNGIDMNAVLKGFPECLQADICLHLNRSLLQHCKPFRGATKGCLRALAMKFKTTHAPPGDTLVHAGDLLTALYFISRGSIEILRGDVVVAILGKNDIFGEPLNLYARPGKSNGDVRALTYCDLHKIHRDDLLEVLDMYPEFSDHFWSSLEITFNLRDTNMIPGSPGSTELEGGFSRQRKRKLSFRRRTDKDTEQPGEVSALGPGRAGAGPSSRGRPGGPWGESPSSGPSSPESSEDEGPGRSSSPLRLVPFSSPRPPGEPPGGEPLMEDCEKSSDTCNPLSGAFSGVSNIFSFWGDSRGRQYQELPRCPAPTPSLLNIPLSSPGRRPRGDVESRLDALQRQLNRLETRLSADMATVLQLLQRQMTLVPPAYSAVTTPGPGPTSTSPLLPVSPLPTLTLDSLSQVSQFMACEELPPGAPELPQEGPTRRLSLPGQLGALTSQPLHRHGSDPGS
KCNK9 block: KCNK9 potassium channel inhibitors, primary screen, HEK293 cells, thallium flux; FluxOR thallium flux fluorescence; hits give low values; B-score at 10 µM; Potassium channel subfamily K member 9 (Homo sapiens), Q9NPC2; 1.2% of 310,000 active; AID 488922, 2010;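 active means ratio B-score over 3 SD below the library mean, with starting fluorescence within 5 SD of its mean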;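 further: negative B-score means less thallium flux so channel inhibition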
Kir21 block: inhibitors of mouse Kir2.1 inward-rectifier potassium channel; 0.85% of 310,000 active; Inward rectifier potassium channel 2 (Mus musculus), P35561; B-score at 10 µM; HEK293-Kir2.1, FluxOR thallium flux fluorescence; hits give low values;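 active means fluorescence ratio B-score at or below minus 3 SD of library scores, with starting-brightness B-score within 2 SD, cut at about -4.2 in these data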;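 further: channel flux triggered by added potassium and thallium sulfate stimulus; B-score of peak minus minimum fluorescence over baseline after thallium stimulus; more negative B-score means stronger Kir2.1 block with less thallium influx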
KCNK3 block: human KCNK3 channel inhibitors, primary screen, CHO cells, FluxOR thallium flux, B-score; 0.84% of 340,000 active; Potassium channel subfamily K member 3 (Homo sapiens), O14649; AID 602410, 2012; FluxOR fluorescence; hits give low values; B-score at 10 µM;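 active means B-score under library mean minus 4 SD, starting fluorescence ratio at most library mean plus 5 SD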;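 further: more negative B-score means stronger inhibition of thallium flux through KCNK3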
KCNQ1 inh: inhibitors of human KCNQ1 channel, primary screen, cell-based, thallium flux, high-throughput. CHO-K1 KCNQ1, FluxOR thallium flux fluorescence; hits give high values. B-score at 10 µM. 1.3% of 310,000 active;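 active means compounds whose thallium flux B-score, printed positive for inhibition, exceeds three library SD while starting fluorescence stays within three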;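 further: channel opened by potassium depolarization with thallium stimulus after 20 min compound exposure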
KCNQ1 pot: potentiators or activators of KCNQ1 channel, primary screen, cell-based, thallium flux, high-throughput | Potassium voltage-gated channel subfamily KQT member 1 (Homo sapiens), P51787 | CHO-K1 KCNQ1, thallium flux FluxOR fluorescence; hits give high values | B-score at 10 µM | 0.35% of 310,000 active | AID 2648, 2010;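 active means fluorescence ratio B-score, a plate-corrected score, at least three library SD, with initial intensity B-score within 5 SD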
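Doses: Single concentration per compound, DMSO matched to controls | Test system: KCNQ1-transfected CHO-K1 cells | Timing: 90 min dye loading and 20 min compound exposure, both at room temperature | Measured by: Kinetic FluxOR thallium fluorescence, 10-s 1-Hz baseline, 110-s post-stimulus read | Medium: Assay buffer with matched DMSO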
Large screens that a line does not name were inactive.

COc1cccc(NC(=O)c2ccccc2-c2ccccc2)c1	Kir21 block -4.2
O=C(CCNc1ccc(Cc2ccncc2)cc1)c1cccc([N+](=O)[O-])c1	none
O=S(=O)(c1ccc(Cl)cc1)N1CCCc2ccccc21	Kir21 block -4.6
C#CCOc1ccc(/C=C2/C(=O)ON=C2C)cc1Br	none
CCOC(=O)c1ccc(NC(=S)NC(=O)COc2ccccc2)cc1	hERG protect 7.6
Cc1ccc(SCC(=O)Nc2ccccc2N2CCOCC2)cc1	Kir21 block -12
CN(C)CCOC(C1CCCCC1)C1CCCCC1	Kir21 block -4.6
N#Cc1c(Cl)nc(N/N=C/c2ccccc2)c(Cl)c1Cl	none
CN(CC(O)CN)CC(O)CN1CCCCC1 (configuration not stated)	hERG protect 5.7
CCOC(=O)c1c(C)[nH]c(C(C)=O)c1C	none
COCCNCCCCOc1ccccc1-c1ccccc1	Kir21 block -6.3
COc1ccc(-n2ncc3c2CC(C)(C)CC3NC(=O)CCn2cncn2)cc1 (configuration not stated)	none
CCCCCCn1c2c(c(=N)c3c1CCC3)CCC2	KCNQ1 inh 6
O=C(C1CCC(CNS(=O)(=O)c2cccs2)CC1)N1CCN(c2ccc(Cl)cc2)CC1 (configuration not stated)	none
O=C(/C=C/c1ccc2c(c1)OCO2)c1cccnc1	Kir21 block -5.2
CN1CCN(S(=O)(=O)c2cccc(C(=O)Nc3nc(-c4ccccc4)cs3)c2)CC1	none
CC(C)n1nnnc1SCC(=O)N1N=C(c2cccs2)CC1c1cccs1 (configuration not stated)	none (no result: hERG protect, KCNK9 block, Kir21 block, KCNQ1 inh, KCNQ1 pot)
COc1cccc(CN2CCN(C(=O)c3cc(-c4ccncc4)nc4ccc(C)cc34)CC2)c1	none
CC(NC(=O)c1ccncc1)C(C)(C)C (configuration not stated)	KCNQ1 pot 41
Cc1c(N2C(=O)/C(=C\c3ccccc3O)SC2=S)c(=O)n(-c2ccccc2)n1C	hERG protect 17.5, KCNQ1 pot 42
O=C(CN1CCCC1)Nc1ccccc1Sc1ccccc1	Kir21 block -4.23
Cc1ccc(CSc2ccc(S(=O)(=O)N3CCCC3)cn2)cc1	none (no result: hERG protect, KCNK9 block, Kir21 block, KCNQ1 inh, KCNQ1 pot)
c1cc2c(cc1C1CCCCC1)c1c3n2CCCNC3CCC1 (configuration not stated)	Kir21 block -4.3
COc1ccc(CC2(C)OC(c3ccc(C)c([N+](=O)[O-])c3)=NN2C(C)=O)cc1 (configuration not stated)	none
O=C(Nc1ccc(Cl)c(C(F)(F)F)c1)NC1CC2CCCC(C1)N2Cc1ccccc1 (configuration not stated)	KCNQ1 inh 13 (no result: KCNK3 block)
COc1ccc(/C=N/NC(=O)COc2ccccc2-c2ccccc2)cc1	none
CCc1ccc(S(=O)(=O)NC(=S)NC2CCCCC2)cc1	hERG protect 21, KCNQ1 pot 23
Cc1cc(C)c(Cn2cnc(-c3ccc([N+](=O)[O-])cc3)c2)c(C)c1	KCNQ1 inh 6
Cc1ccc(NC(=O)c2ccccc2OCC(=O)Nc2ccccc2F)cc1S(=O)(=O)N(C)C	KCNK3 block -9.6 (no result: hERG protect, KCNK9 block, Kir21 block, KCNQ1 inh, KCNQ1 pot)
Cc1ccc(C(=O)N2CCCC(C(=O)Nc3cccc(-c4ccc(F)cc4)c3)C2)cn1 (configuration not stated)	none
O=C(Nc1ncc(Br)s1)C(Cc1ccccc1)n1cccc1 (configuration not stated)	hERG protect 11, KCNQ1 pot 31
Nc1nc(=S)[nH]c2c1C1(CCCCC1)Cc1ccccc1-2	none
COc1ccc([N+](=O)[O-])cc1N(CC(O)CN(CC(C)C)CC(C)C)S(=O)(=O)c1ccccc1 (configuration not stated)	KCNK9 block -6.72
COc1cc2c(cc1OC)-c1nc3ccccc3c(=O)n1C(C)(C)C2	none
O=C(c1ccccc1)C(Nc1ccccn1)c1ccccc1 (configuration not stated)	KCNK9 block -7.05
Cc1ccc(NC(=O)Cn2c(=O)oc3ccccc32)c(C)c1	none
O=C(Nc1ccccc1)OCCCCOC(=O)Nc1ccccc1	none (no result: hERG protect, KCNK9 block, Kir21 block, KCNQ1 inh, KCNQ1 pot)
CCn1c(=O)c(CCC(=O)NCCN2CCOCC2)c(C)c2c(C)nn(-c3cccc(C)c3)c21	none
Cc1cc(C(F)(F)F)nn2cnnc12	none
C/C(=N\NC(=S)Nc1cccc(C)c1)c1ccco1	hERG protect 5.8, KCNQ1 pot 13
CCN(CC(=O)Nc1ccc(OC)cc1)CC(=O)Nc1ccc(Cl)cc1F	hERG protect 7.3
O=C(Nc1ccccc1)C1=C[C@@H](C2CCCCC2)C[C@@H](OCc2ccc(CO)cc2)O1	KCNK9 block -7.11
O=C(Oc1ccccc1)N1CCN(c2ccccc2F)CC1	none
COc1cccc(-c2cccc(NC(=O)C3CCN(Cc4cccc(C)n4)CC3)c2)c1	none
Cc1ccc(C)c(N2CCN(C(=O)C3CCN(c4nc(C)cc(C)n4)CC3)CC2)c1	none
CC(=O)c1cccc(NC(=O)Cn2nc(-c3ccc(Cl)cc3)ccc2=O)c1	none
O=C(NC(Nc1nc2ccc([N+](=O)[O-])cc2s1)(C(F)(F)F)C(F)(F)F)c1cccnc1	Kir21 block -5.69, KCNQ1 inh 12
Cc1cc(C)n2cc(CSc3ncn[nH]3)nc2n1	none
Cc1ccc(S(=O)(=O)NCC(=O)Nc2cccnc2)cc1C	none (no result: hERG protect, KCNK9 block, Kir21 block, KCNQ1 inh, KCNQ1 pot)
CN(Cc1ccc(F)cc1)C(=O)c1cccc(S(=O)(=O)N2CCN(c3ccc(F)cc3)CC2)c1	none
COc1ccc(C(c2c(NC(=O)c3ccco3)sc(C)c2C)N2CCOCC2)cc1 (configuration not stated)	KCNK3 block -11 (no result: hERG protect, KCNK9 block, Kir21 block, KCNQ1 inh, KCNQ1 pot)
O=C(c1cc2nc(-c3ccc(Cl)cc3)cc(C(F)(F)F)n2n1)N1CCOCC1	hERG protect 46.3
CCSc1nc(=S)cc(C)[nH]1	hERG protect 25, KCNQ1 pot 24
CCN1CCN(Cc2ccc(NC(=O)c3cc(NC(=O)C(=O)c4c[nH]c5ccccc45)cc(OC)c3)cc2C(F)(F)F)CC1	none
Cc1cc(C)c(C(=O)c2ccc(C(=O)N3CCCCC3)cc2)c(C)c1	hERG protect 14
